# From ChEMBL document CHEMBL1130100, “Stabilized analogs of thymopentin. 3. Evaluation of ketomethylene pseudopeptides for antiarthritic properties” (1997)
# Several values for one entry are separate records, joined by “and”; a condition that tells them apart may be missing. Equal entries are not always repeated.
# Experiments:
# Assay type in all cases: functional
# Mus musculus [1] = experiment: On set and incidence of arthritis in the Mouse Type II collagen model at 0.5 dose mg/kg on day 44, expressed as number of mice treated out of 12 tested
# How it was run: (§1)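 DBA/1 Lac mice sensitized with bovine type II collagen (100 μg) in Freund's complete adjuvant, ip boost (100 μg) on day 21. Freshly dissolved compound in sterile saline was given iv every second day, day 19 through day 40, groups of 12. A mouse was scored arthritic if erythema or edema was present on any digit, paw or appendage. Incidence reported as number positive of 12.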
# Mus musculus [2] = experiment: On set and incidence of arthritis in the Mouse Type II collagen model following 0.5 mg/kg on day 30.; settings: 0.5 mg/kg; how it was run: as §1
# Mus musculus [3] = experiment: On set and incidence of arthritis in the Mouse Type II collagen model at 0.5 dose mg/kg on day 40, expressed as number of mice treated out of 12 tested; how it was run: as §1
# Mus musculus [4] = experiment: Extent of paw swelling after treatment with thymopentin-5 (TP-5) compound in the Mouse Type II collagen arthritis at a dosage of 1.0 mg/kg on day 37
# How it was run: (§2)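 DBA/1 Lac mice immunized with bovine type II collagen (100 μg) in Freund's complete adjuvant at four to six back sites, then boosted ip (100 μg) on day 21. Dosing was iv in sterile saline every second day from day 19 through day 40, 12 mice per dose. Each hind paw was measured by caliper. Result given as % of untreated swelling after subtracting age-matched normal paw.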
# Mus musculus [5] = experiment: Extent of paw swelling after treatment with thymopentin-5 (TP-5) compound in the Mouse Type II collagen arthritis at 1 mg/kg on day 30.; how it was run: as §2
# Mus musculus [6] = experiment: On set and incidence of arthritis in the Mouse Type II collagen model at 0.5 dose mg/kg on day 37, expressed as number of mice treated out of 12 tested; how it was run: as §1
# Mus musculus [7] = experiment: Extent of paw swelling after treatment with thymopentin-5 (TP-5) compound in the Mouse Type II collagen arthritis at a dosage of 1.0 mg/kg on day 40; how it was run: as §2
# Mus musculus [8] = experiment: Extent of paw swelling after treatment with thymopentin-5 (TP-5) compound in the Mouse Type II collagen arthritis at a dosage of 1.0 mg/kg on day 44; how it was run: as §2
# Mus musculus [9] = experiment: Extent of paw swelling after treatment with thymopentin-5 (TP-5) compound in the Mouse Type II collagen arthritis at a dosage of 0.01 mg/kg on day 44; settings: 0.01 mg/kg; how it was run: as §2
# Rattus norvegicus [10] = experiment: extent of paw swelling following treatment with the compound in the rat adjuvant arthritis model observed on day 12 at 0.050 mg/kg dose; settings: dose 0.05 mg/kg
# How it was run: (§3)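 Rat adjuvant arthritis with iv dosing every second day, starting 2 days before the adjuvant/antigen challenge. Initial doses ranged 0.05 to 0.50 mg/kg, eight rats per dose. Each hind paw was measured by caliper. Swelling minus age-matched normal paw, expressed as % of untreated animals.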
# Rattus norvegicus [11] = experiment: extent of paw swelling following treatment with the compound in the rat adjuvant arthritis model observed on day 16 at 0.050 mg/kg dose; settings: dose 0.05 mg/kg; how it was run: as §3
# Rattus norvegicus [12] = experiment: extent of paw swelling following treatment with the compound in the rat adjuvant arthritis model observed on day 19 at 0.050 mg/kg dose; settings: dose 0.05 mg/kg; how it was run: as §3
# Mus musculus [13] = experiment: On set and incidence of arthritis in the Mouse Type II collagen model at 0.5 dose mg/kg on day 44, expressed as ratio of number treated to that of control; how it was run: as §1
# Rattus norvegicus [14] = experiment: extent of paw swelling following treatment with the compound in the rat adjuvant arthritis model observed on day 19 at 0.075 mg/kg dose; how it was run: as §3
# Rattus norvegicus [15] = experiment: extent of paw swelling following treatment with the compound in the rat adjuvant arthritis model observed on day 16 at 0.075 mg/kg dose; how it was run: as §3
# Mus musculus [16] = experiment: On set and incidence of arthritis in the Mouse Type II collagen model at 0.5 dose mg/kg on day 37, expressed as ratio of number treated to that of control; how it was run: as §1
# Rattus norvegicus [17] = experiment: extent of paw swelling following treatment with the compound in the rat adjuvant arthritis model observed on day 12 at 0.075 mg/kg dose; how it was run: as §3
# Rattus norvegicus [18] = experiment: extent of paw swelling following treatment with the compound in the rat adjuvant arthritis model observed on day 16 at 0.05 mg/kg dose; how it was run: as §3
# Mus musculus [19] = experiment: On set and incidence of arthritis in the Mouse Type II collagen model at 0.5 dose mg/kg on day 40, expressed as ratio of number treated to that of control; how it was run: as §1
# Rattus norvegicus [20] = experiment: extent of paw swelling following treatment with the compound in the rat adjuvant arthritis model observed on day 12 at 0.05 mg/kg dose; how it was run: as §3
# Rattus norvegicus [21] = experiment: extent of paw swelling following treatment with the compound in the rat adjuvant arthritis model observed on day 19 at 0.05 mg/kg dose; how it was run: as §3
# Mus musculus [22] = experiment: On set and incidence of arthritis in the Mouse Type II collagen model at 0.5 dose mg/kg on day 30, expressed as ratio of number treated to that of control; how it was run: as §1
# Mus musculus [23] = experiment: Extent of paw swelling after treatment with thymopentin-5 (TP-5) compound in mouse type II collagen arthritis at a dosage of 1.0 mg/kg on day 30; how it was run: as §2
SMILES,No. of mice (Mus musculus [1]),No. of mice (Mus musculus [2]),No. of mice (Mus musculus [3]),No. of mice (Mus musculus [6]),No. of mice (Mus musculus [13]),No. of mice (Mus musculus [16]),No. of mice (Mus musculus [19]),also measured
CC(C)[C@H](NC(=O)[C@H](CC(=O)O)NC(=O)[C@@H]1CCCN1C(=O)[C@@H](N)CCCN=C(N)N)C(=O)C[C@@H](Cc1ccccc1)C(=O)O (stereo in doubt; 1b-B),11,6,10,9,–,–,–,Paw swelling (Mus musculus [4]): 59%; Paw swelling (Mus musculus [5]): 66%; Paw swelling (Mus musculus [7]): 42%; Paw swelling (Mus musculus [8]): 53%
CCCC[C@H](NC(=O)[C@@H](N)CCCN=C(N)N)C(=O)N[C@@H](CC(=O)O)C(=O)N[C@H](C(=O)C[C@@H](Cc1ccccc1)C(=O)O)C(C)C (stereo in doubt; 1c-A),8,5,10,9,–,–,–,Paw swelling (Mus musculus [9]): 66% and 69% and 70% and 63%; Paw swelling (Rattus norvegicus [10]): 0%; Paw swelling (Rattus norvegicus [11]): 100%; Paw swelling (Rattus norvegicus [12]): 100%
CCCC[C@H](NC(=O)[C@@H](N)CCCN=C(N)N)C(=O)N[C@@H](CC(=O)O)C(=O)N[C@H](C(=O)C[C@@H](Cc1ccccc1)C(=O)O)C(C)C (stereo in doubt; 1c-B),12,8,11,11,–,–,–,Paw swelling (Mus musculus [8]): 100%
CCCCC(CC(=O)[C@@H](N)CCCN=C(N)N)C(=O)N[C@@H](CC(=O)O)C(=O)NC(C(=O)C[C@H](C(=O)O)C(C)C)C(C)C (stereo in doubt; 1h-B),–,6,–,–,9,7,–,Paw swelling (Rattus norvegicus [14]): 70%; Paw swelling (Rattus norvegicus [15]): 100%; Paw swelling (Rattus norvegicus [17]): 0%
CCCC[C@@H](C(=O)N[C@@H](CC(=O)O)C(=O)N[C@H](C(=O)C[C@H](C(=O)O)C(C)C)C(C)C)N(C)C(=O)[C@@H](N)CCCN=C(N)N (stereo in doubt; 1m-B),–,8,–,–,12,11,11,Paw swelling (Rattus norvegicus [18]): 100%; Paw swelling (Mus musculus [5]; 1 mg/kg): 100%; Paw swelling (Rattus norvegicus [20]): 0%; Paw swelling (Rattus norvegicus [21]): 100%
CC(C)[C@H](CC(=O)[C@H](CC(=O)O)NC(=O)[C@H](CCCCN)NC(=O)[C@@H](N)CCCN=C(N)N)C(=O)N[C@@H](Cc1ccccc1)C(=O)O (stereo in doubt; 3a-B),–,–,–,–,12,11,12,No. of mice (Mus musculus [22]): 8; Paw swelling (Mus musculus [23]): 100%
CC(CC(=O)[C@H](CC(=O)O)NC(=O)C(CCCCN)NC(=O)[C@@H](N)CCCN=C(N)N)C(=O)NC(Cc1ccccc1)C(=O)O (stereo in doubt; 3e-A),–,5,–,–,12,9,11,Paw swelling (Mus musculus [23]; 1 mg/kg): 88% and 57% and 73% and 75%
CC(CC(=O)[C@H](CC(=O)O)NC(=O)C(CCCCN)NC(=O)[C@@H](N)CCCN=C(N)N)C(=O)NC(Cc1ccccc1)C(=O)O (stereo in doubt; 3e-B),–,10,–,–,–,11,10,Paw swelling (Mus musculus [23]; 1 mg/kg): 100% and 68% and 77%
